Compound activity from PubChem BioAssay.
CHOP UPR activ: activators of apoptotic arm of unfolded protein response (CHOP); CHO-CHOP luciferase reporter, UPR activation, luminescence; percent of tunicamycin response over DMSO baseline; activation, % at 10 µM; hit rate 0.34% among 330,000; AID 449763;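 active = at 10 µM dose, activation of 40% or more, normalized to positive control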;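 note: 100% = tunicamycin at 10 µg/mL and 0% = DMSO alone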
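System: CHO-CHOP luciferase reporter cell line | Buffer or medium: F12 medium containing 10% fetal bovine serum | Doses: One dose, 10 µM in 0.5% DMSO | Times: 6 h compound exposure at 37 °C after overnight seeding | Signal: Luciferase luminescence | Read-out: % activation vs tunicamycin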
TLR9-MyD88 block: inhibitors of human TLR9-MyD88 binding; Q9NR96+Q99836; CHO BLA complementation TLR9-MyD88, CCF4 FRET ratio; inhibition, % at 4.98 µM; hit rate 0.21% among 340,000;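 active = inhibition above the mean over all tested compounds plus 3 SD, cut at about 21% in these data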;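 note: 0% = DMSO only wells and 100% = clavulanate BLA inhibitor control wells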
NOD2 RIPK2 PPI: blocks binding of human NOD2 to RIPK2. hit rate 0.38% among 360,000. AID 624267. inhibition, % at 4.98 µM. CHO BLA complementation NOD2-RIPK2, CCF4 ratio. O43353; in the data active = inhibition above about 21%;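 note: 0% = vehicle only and 100% = reference blocker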
TLR4 MyD88 comp: inhibitors of human TLR4-MyD88 binding; HeLa CL3-4 TLR4/MyD88 BLA complementation, FRET ratio; O00206+Q99836; AID 861; hit rate 0.18% among 200,000; inhibition, % at 8.4 µM; in the data active = inhibition above about 25%;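 note: 0% = vehicle and 100% = reference inhibitor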
CHOP inh: CHOP inhibition in unfolded protein response; CHO-K1 CHOP-promoter luciferase, tunicamycin-induced, 15-18 h; inhibition, % at 10 µM; hit rate 3.8% among 220,000; AID 2732;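 active = compounds that reduced the stress-induced luciferase reporter signal by more than about 70% of percent inhibition, limit read from the data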;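 note: 0% = tunicamycin plus vehicle and 100% = wells without tunicamycin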
XBP1 UPR activ: activators of adaptive arm of unfolded protein response (XBP1). CHO-XBP1 luciferase reporter, IRE1-XBP1 UPR activation, luminescence; percent of tunicamycin response, DMSO as zero. activation, % at 20 µM. hit rate 0.33% among 330,000;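 active = versus positive control, 20 µM dose yields 30% or more activation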;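 note: 100% = tunicamycin at 10 µg/mL and 0% = DMSO only wells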
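Test system: CHO-XBP1 luciferase reporter cells | Buffer or medium: Serum-containing F12 medium, 10% FBS | Schedule: 6 h compound exposure at 37 °C, 5% CO2 | Detection: Steady-Glo luciferase glow luminescence, 10 min after reagent addition | Read-out basis: Activation, % of tunicamycin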
An asterisk follows results filed as active. This is one part of a sample in which hits are shown more often than they occur.

How did O=C(Cn1ncc(Cl)c(Cl)c1=O)N1CCOCC1 do in these assays?
CHOP UPR activ: 1.5; NOD2 RIPK2 PPI: 2.8; TLR4 MyD88 comp: 16.8; CHOP inh: -35.5; XBP1 UPR activ: 1.2

What do the screens show for `COc1ccc(C(C)(O)c2nc(-c3ccoc3)cs2)cc1` (stereo not given)?
NOD2 RIPK2 PPI: -1.9

What do the screens show for `CCc1c(O)nc(SCC(=O)Nc2ccc(OC)cc2)n(C2CCCCC2)c1=O`?
CHOP UPR activ: -0.5; TLR9-MyD88 block: -0.8; NOD2 RIPK2 PPI: -6.8; TLR4 MyD88 comp: -5.7; CHOP inh: 77.2*; XBP1 UPR activ: -0.7

How did COc1ccc2c(c1)c(=O)oc1cc3occ(C(C)(C)C)c3cc12 do in these assays?
CHOP UPR activ: 2.2; TLR9-MyD88 block: 6.4; NOD2 RIPK2 PPI: 0.2; TLR4 MyD88 comp: -6.3; CHOP inh: 87.0*; XBP1 UPR activ: 4.8

How did CC(=O)N1CCN(Cc2nc3cc(NC(=O)COc4ccccc4)ccc3n2C)CC1 do in these assays?
CHOP UPR activ: 3.6; TLR9-MyD88 block: 2.9; NOD2 RIPK2 PPI: 1.1; TLR4 MyD88 comp: -5.4; CHOP inh: 16.3; XBP1 UPR activ: -0.2

Results for CC1(c2nnnn2-c2ccc3c(c2)OCCO3)CCC(=O)N1CCc1ccc(O)cc1 (stereo not given) ?
NOD2 RIPK2 PPI: -10.7

Results for Cc1ccc(-n2nc(C)c3c2OC(N)=C(C#N)C3c2ccncc2)cc1 (stereo not given) ?
CHOP UPR activ: 16.4; TLR9-MyD88 block: 2.8; NOD2 RIPK2 PPI: -50.2; TLR4 MyD88 comp: -7.6; CHOP inh: 0.9; XBP1 UPR activ: 0.5

What do the screens show for `CC(=O)c1ccc(-n2nncc2C(C)(C)C)cc1`?
CHOP UPR activ: 0.5; TLR9-MyD88 block: -6.7; NOD2 RIPK2 PPI: -0.4; TLR4 MyD88 comp: -4.8; CHOP inh: 1.1; XBP1 UPR activ: -0.5

What do the screens show for `COc1ccc(C2=CC3=C(Br)C(=O)C(C)(O)C(=O)C3=CO2)cc1` (stereo not given)?
CHOP UPR activ: 2.5; TLR9-MyD88 block: 0.5; NOD2 RIPK2 PPI: 8.1; CHOP inh: 95.1*; XBP1 UPR activ: -2.0

How did COc1cccc(C(=O)C2CCCN(Cc3c(C)n(C)n(-c4ccccc4)c3=O)C2)c1 (stereo not given) do in these assays?
CHOP UPR activ: 1.2; TLR9-MyD88 block: 8.8; NOD2 RIPK2 PPI: 1.8; CHOP inh: -8.3; XBP1 UPR activ: -2.3

How did CCc1nc(N2CCCCC2C)c2oc3ccccc3c2n1 (stereo not given) do in these assays?
CHOP UPR activ: -1.3; TLR9-MyD88 block: 4.5; NOD2 RIPK2 PPI: -3.1; TLR4 MyD88 comp: -7.9; CHOP inh: -12.4; XBP1 UPR activ: 4.5

What do the screens show for `CSCCC(NC(=O)c1ccc(Cl)cc1Cl)C(=O)N1CCCCCCC1` (stereo not given)?
CHOP UPR activ: 1.1; TLR9-MyD88 block: 0.3; NOD2 RIPK2 PPI: 1.5; XBP1 UPR activ: -3.8

How did CCCS(=O)(=O)NC(=O)C1(C)CCN(C(=O)c2cc(C)on2)C1 (stereo not given) do in these assays?
NOD2 RIPK2 PPI: -6.2

What do the screens show for `CCOC(=O)c1c(NC(=O)CN(CC)CC)sc2c1CCN(C(=O)OCC)C2`?
CHOP UPR activ: 0.5; TLR9-MyD88 block: 0.7; NOD2 RIPK2 PPI: 7.1; TLR4 MyD88 comp: -5.4; CHOP inh: 74.6*; XBP1 UPR activ: 0.2

How did O=C(/C=C/c1ccccc1Cl)Nc1ccc2c(c1)C(=O)NC2=O do in these assays?
CHOP UPR activ: 1.0; TLR9-MyD88 block: -5.9; NOD2 RIPK2 PPI: -11.1; TLR4 MyD88 comp: -0.7; CHOP inh: 94.4*; XBP1 UPR activ: -0.9

How did Cc1cccc(NC(=O)c2cc3n(n2)C(C(F)(F)F)CC(c2ccc4c(c2)OCO4)N3)c1 (stereo not given) do in these assays?
CHOP UPR activ: 1.5; TLR9-MyD88 block: 4.0; NOD2 RIPK2 PPI: -1.8; TLR4 MyD88 comp: -7.0; CHOP inh: 71.0*; XBP1 UPR activ: -2.7

How did OC(CNc1ccccc1)COc1ccc(OCC(O)CNc2ccccc2)cc1 (stereo not given) do in these assays?
CHOP UPR activ: 4.1; TLR9-MyD88 block: -2.5; NOD2 RIPK2 PPI: -2.1; TLR4 MyD88 comp: 3.5; CHOP inh: 65.0; XBP1 UPR activ: -2.4

What do the screens show for `O=C(CN1CCN(c2ccccc2)CC1)Nc1ccccc1C(F)(F)F`?
CHOP UPR activ: 1.3; TLR9-MyD88 block: -7.3; NOD2 RIPK2 PPI: 1.0; TLR4 MyD88 comp: 1.2; CHOP inh: 94.6*; XBP1 UPR activ: -6.2

Results for Cc1cccc(C2=NN(c3ccc(Br)cc3)[C@@H](C(=O)N3CCOC3=O)[C@@H]2c2ccc(F)cc2)c1 ?
CHOP UPR activ: -0.7; TLR9-MyD88 block: -12.1; NOD2 RIPK2 PPI: -0.8; TLR4 MyD88 comp: -11.1; CHOP inh: -0.5; XBP1 UPR activ: -3.9

What do the screens show for `O=C(CN(CCc1ccccc1)S(=O)(=O)c1ccc(Cl)cc1)N/N=C/c1ccc2c(c1)OCO2`?
CHOP UPR activ: 0.7; TLR9-MyD88 block: 7.3; NOD2 RIPK2 PPI: 3.9; TLR4 MyD88 comp: 4.8; CHOP inh: 76.8*; XBP1 UPR activ: -3.3

What do the screens show for `S=C(NCCc1ccccc1)N1CCC2CC1c1c(Cl)cccc12` (stereo not given)?
TLR9-MyD88 block: -0.6; NOD2 RIPK2 PPI: 9.4

What do the screens show for `O=c1c2ccccc2sn1-c1ccc(S(=O)(=O)N2CCCC2)cc1`?
CHOP UPR activ: 9.4; TLR9-MyD88 block: -3.0; NOD2 RIPK2 PPI: 1.6; TLR4 MyD88 comp: -9.8; CHOP inh: 86.9*; XBP1 UPR activ: -1.2

Results for CCOC(=O)C1=CCN(S(=O)(=O)c2ccccc2C)C1c1cccc(C)c1 (stereo not given) ?
NOD2 RIPK2 PPI: -3.1

Results for Cc1nn(-c2nc(-c3ccco3)cc(C(F)(F)F)n2)c(C)c1Br ?
CHOP UPR activ: -0.6; TLR9-MyD88 block: -8.1; NOD2 RIPK2 PPI: 2.2; TLR4 MyD88 comp: 6.6; CHOP inh: 72.6*; XBP1 UPR activ: 1.7

Results for Nc1c(C(=O)N/N=C/c2ccc(Cl)cc2)cnn1-c1ccccc1 ?
CHOP UPR activ: 4.6; TLR9-MyD88 block: 1.7; NOD2 RIPK2 PPI: -2.3; CHOP inh: 19.2; XBP1 UPR activ: -1.7

How did Cc1cccc(C(O)c2ncc(-c3ccc(C(F)(F)F)cc3)[nH]2)c1C (stereo not given) do in these assays?
NOD2 RIPK2 PPI: 1.4

What do the screens show for `COc1ccc(Cn2c(CCC(=O)Nc3ccc(C)c(C)c3)nc3cccnc32)cc1`?
CHOP UPR activ: -0.3; TLR9-MyD88 block: -7.2; NOD2 RIPK2 PPI: 17.3; TLR4 MyD88 comp: -9.0; CHOP inh: 85.9*; XBP1 UPR activ: 0.2

Results for CCOc1ccccc1Nc1nc(-c2sc(NC(=O)c3cccc(Cl)c3)nc2C)cs1 ?
CHOP UPR activ: -0.7; TLR9-MyD88 block: 0.5; NOD2 RIPK2 PPI: 4.2; TLR4 MyD88 comp: -2.6; CHOP inh: 76.1*; XBP1 UPR activ: 2.7

What do the screens show for `CN1CCN(c2oc(COc3ccc(-c4ccccc4)cc3)nc2C#N)CC1`?
CHOP UPR activ: 0.1; TLR9-MyD88 block: -6.2; NOD2 RIPK2 PPI: -8.6; TLR4 MyD88 comp: 7.8; CHOP inh: 86.9*; XBP1 UPR activ: -0.2
